Screens: PubChem BioAssay, several laboratories
An excerpt weighted towards active compounds, which were near 2.1% of everything screened.
dFosB act: mouse delta FosB homodimer activation | activation, % at 25 µM | AID 493131 | actives 0.99% (n = 340,000) | purified delta FosB, TAMRA-CDK5 oligo fluorescence polarization; percent of positive-control signal above neutral wells;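 active means mean activation above about 17%, with every replicate also reaching it, limit read from the data, passing the limit was not always enough; inconclusive means only one of the two conditions met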
PKA-R2B act: activators of human PKA-R2B complex; P22694+P31323; PKA-R2B holoenzyme dissociation, Cy5-IP20 fluorescence polarization; R2B truncated from residue 108, S112A mutant; 0% DMSO only, 100% 113 µM cGMP; activation, % at 11.4 µM; actives 0.079% (n = 340,000);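 active means activation above a cutoff set at the mean over all compounds plus 3 SD, cut at about 18% in these data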;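 further: higher means more holoenzyme dissociation and a rise in polarization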
Target sequence (P31323 whole entry, looked up, other chains not shown, the tested form may be a part): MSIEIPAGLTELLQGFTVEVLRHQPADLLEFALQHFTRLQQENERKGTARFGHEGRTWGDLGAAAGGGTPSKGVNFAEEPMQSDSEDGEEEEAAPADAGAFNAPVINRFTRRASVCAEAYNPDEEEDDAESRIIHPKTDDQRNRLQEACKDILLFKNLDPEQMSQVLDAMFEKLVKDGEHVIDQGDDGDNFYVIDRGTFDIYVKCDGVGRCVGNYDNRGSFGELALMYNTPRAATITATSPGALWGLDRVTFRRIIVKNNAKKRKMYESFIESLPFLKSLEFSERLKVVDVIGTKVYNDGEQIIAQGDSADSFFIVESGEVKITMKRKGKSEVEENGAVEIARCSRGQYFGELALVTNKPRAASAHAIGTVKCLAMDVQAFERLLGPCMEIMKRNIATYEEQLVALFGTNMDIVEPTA
SR-BI uptake up: enhances SR-BI lipid uptake from DiI-HDL. CHO ldlA[mSR-BI] cells, DiI-HDL uptake fluorescence, 3 h; 100 = double the neutral-control signal. activation, % at 12.5 µM. actives 0.096% (n = 320,000). AID 504775;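 active means mean replicate activation of at least 60% and every replicate at or above 60%; inconclusive means mean or all-replicate condition met, but not both; inactive means mean below 60% and not all replicates reaching 60%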;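 further: 0% = median plate neutral-control signal and 100% = twice that signal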
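System: CHO ldlA[mSR-BI] cells / Medium: HEPES-buffered (25 mM, pH 7.4) F12 plus 0.5% BSA / Probe or stimulus: labelled HDL, 10 µg/mL / Doses: single compound concentration, delivered by pin transfer / Schedule: 3 h, 37 °C / Measured by: DiI fluorescence, bottom read / Measure: cell-associated DiI fluorescence as measure of HDL uptake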
SR-BI HDL uptake: blocks mouse SR-BI lipid uptake from DiI-HDL; inhibition, % at 12.5 µM; Q61009; actives 0.96% (n = 320,000); ldlA[mSR-BI] CHO cells, DiI-HDL uptake fluorescence, 3 h; AID 488896;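 active means mean replicate inhibition of at least 70% and a set share of replicates each scoring 70 or more; inconclusive means meets just one of the two criteria; inactive means fails both criteria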;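 further: 0% = median of neutral control wells and 100% = median of positive control wells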
PKA-R1A act: PKA-R1A complex activation. PKA-R1A dissociation, Cy5-IP20 fluorescence polarization; scaled: DMSO 0%, 113 µM cGMP 100%. actives 0.083% (n = 340,000). activation, % at 11.4 µM. P00514+P68181;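 active means percent activation above the mean of all tested compounds plus 3 SD, cut at about 19% in these data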;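 further: higher means more PKAc released from R1A so a rise in polarization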
CDK5 inh: blocks human CDK5/p35 kinase activity | inhibition, % at 10 µM | actives 0.01% (n = 330,000) | Recombinant CDK5/p35, ADP-Glo luminescence, 60 min;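 active means highest replicate inhibition of at least 50% and at least 75% of replicates reaching 50%; inconclusive means only one of the two criteria met; inactive means both criteria failed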;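 further: plate controls were DMSO neutral control for no effect and GW8510 at 10 µM for full effect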
The depositor's hits bear a star; ? = inconclusive; nt = not tested or not shown.

SMILES	dFosB act	PKA-R2B act	SR-BI uptake up	SR-BI HDL uptake	PKA-R1A act	CDK5 inh
O=C1NC(=O)C(c2ccccc2[N+](=O)[O-])=C1Nc1ccc(O)c(Cl)c1	10	0	0	0	-10	66*
CCCN(CCC)C1=CC(=[N+]2CCCC2)CC(C)(C)C1	3	-6	83*	-83	-3	-1
Cc1ccc(-n2nc(C)c(=O)c(-c3ccccc3)c2NC(=O)c2cccs2)cc1	-2	-5	7	-7	-7	0
COc1ccc(N2C(=O)C3C4C=CC(c5ccccc5)(C3C2=O)C2C(=O)N(c3ccc(OC)cc3)C(=O)C42)cc1 (stereo not drawn)	-4	-4	-51	51	7	2
CCOc1ccc(CNC(=O)C2CCN(S(=O)(=O)N3CCC(C)CC3)CC2)cc1OC	nt	2	nt	nt	0	nt
COc1ccc(Nc2nc(N3CCCC3)nc3ccccc23)c(OC)c1	39*	-4	-36	36	14	-1
Cc1cc(NC(=O)c2c(F)cccc2F)n(-c2nc3ccccc3[nH]2)n1	-33	-5	-66	66	-1	2
Cc1ccc(S(=O)(=O)N2[C@@H](c3ccccc3F)C(C(=O)O)=CC[C@H]2c2cccc(Cl)c2)cc1	-3	-6	21	-21	-7	-1
COc1ccc2cc(-c3ccccc3)ncc2c1	3	-8	33	-33	1	1
O=C(Nc1ccc(N2CCOCC2)cc1)c1cc2c(s1)CCCCC2	-7	-18	-88	88*	-2	-6
CCN(CC(=O)Nc1ccc(OC)cc1)C(=O)c1ccc2c(c1)NC(=O)CS2	-4	6	6	-6	-8	0
CCOc1[nH]n(-c2ccccc2)c(=O)c1C=Nc1ccc(OC)cc1	-10	11	-45	45	-7	2
COc1ccc(/C=N/NC(=O)c2ccncc2)c(OC)c1	9	-4	-21	21	9	-1
CC(C)CCCCCCCCCCCCC(=O)NCC(=O)NC1C(C)OC(Nc2ncnc3nc[nH]c23)C(O)C1O (stereo not drawn)	68*	-2	-5	5	-1	1
N#C/C(=C\c1ccc(F)cc1F)S(=O)(=O)c1ccccn1	1	4	20	-20	0	1
COc1cc(/C=C2\SC(=S)N(NC(=O)c3cccnc3)C2=O)ccc1O	31*	1	-7	7	4	1
COc1cc(C(=O)Oc2ccccc2/C=N/NC(=O)c2ccc(Cl)cc2)cc(OC)c1OC	2	0	-117	117*	-3	-9
CC(CN(C)Cc1ccccc1)OC(=O)c1cccc(F)c1 (stereo not drawn)	2	3	69*	-69	6	1
COc1ccc(Cl)cc1NC(=O)c1ccccc1C	-4	-5	-86	86*	-11	-1
COc1ccccc1/C=N/N(C(C)=O)c1nc(-c2ccc(F)cc2)cs1	-5	0	-82	82*	-7	-6
COc1ccc(NC(=S)NNc2ccc([N+](=O)[O-])cc2S(=O)(=O)Nc2ccc(C)cc2C)cc1	-9	8	-77	77*	-8	0
O=C(N/N=C/c1ccc(OC(F)F)cc1)c1ccc(CSc2nc3ccccc3[nH]2)cc1	?	4	-82	82*	-4	2
Nc1cc2ccncc2c2ccccc12	23*	3	13	-13	-8	5
O=C(Nc1ccc(N2CCCCCC2)cc1)c1cccc(S(=O)(=O)N2CCOCC2)c1	2	-4	-71	71*	7	-2
COc1ccc(OC)c(Nc2cc(C)c3ccccc3n2)c1	0	-2	-40	40	-14	1
SMILES	dFosB act	PKA-R2B act	SR-BI uptake up	SR-BI HDL uptake	PKA-R1A act	CDK5 inh
CCn1c(SCC(=O)c2ccc3c(c2)Cc2ccccc2-3)nnc1-c1ccc(N)cc1	3	-18	-77	77*	1	0
C=CCN1C(=O)c2ccccc2Sc2ccc(C(=O)NCC(OC)OC)cc21	-6	3	0	0	-10	0
COc1ccccc1/C=C/C(=O)NCC(=O)N/N=C/c1cc(Br)ccc1OC	1	-15	-98	98*	5	1
Cc1ccc(C)c(NC(=O)c2cc(C)nc3ccccc23)c1	3	6	-79	79*	-3	0
O=C(C[n+]1ccc2ccccc2c1)c1ccc(NC(=O)c2ccccc2)cc1	-3	-12	12	-12	0	1
Cn1c(=O)[nH]c(NC2CCCCC2)c(N=O)c1=O	1	6	20	-20	14	-2
COc1ccc(N2N=NN(C(C)C)C2=C(Cl)c2nnnn2-c2ccc(OC)cc2)cc1	-8	-3	6	-6	-1	2
COc1ccc(OC)c(-c2cc(C(=O)Nc3c(C)nn(Cc4ccc(Cl)cc4)c3C)no2)c1	-6	-6	-78	78*	-9	-2
C=CCOc1ccc(/C=C/C(=O)OCC(=O)NCC(=O)Nc2c(C)cc(C)cc2C)cc1	15	1	-6	6	3	0
CCOc1ccc(-n2c(=O)c3c4c(sc3n(CC(=O)NCCCOC)c2=O)CCCCC4)cc1	8	-7	10	-10	5	0
CCN1C(=O)/C(=C/C=C2\C=CN(CC)c3ccccc32)SC1=S	-5	0	-140	140*	5	6
COC(=O)[C@@]1(Cc2ccc(OC)cc2)[C@H]2c3cc(C(=O)N4CCCC4)n(CCn4cc([N+](=O)[O-])nc4C)c3C[C@H]2CN1C(=O)c1ccccc1	4	-1	-1	1	1	-1
CS(=O)(=O)c1cccc(C(=O)Nc2cccc(S(=O)(=O)N3CCCC3)c2)c1	-18	0	-83	83*	9	-1
O=C(Nc1ccc(F)c(F)c1)C1CCN(S(=O)(=O)c2cccs2)CC1	-2	-9	-10	10	-19	1
N#CC(C#N)=C1c2cc(S(=O)(=O)NCCO)ccc2-c2ccc(S(=O)(=O)NCCO)cc21	-1	-2	197*	-197	-2	1
Oc1ccc(Nc2nc3ccccc3nc2Nc2ccc(O)cc2)cc1	-7	-8	-90	90*	-7	-1
COc1ccc(-c2nc(-c3ccc(O)cc3O)cs2)cc1OC	-27	-13	-91	91*	3	-1
Cc1nn2c(N3CCCC3)cc(C(C)C)nc2c1-c1ccccc1	-9	0	-74	74*	4	-1
